From ChEMBL document CHEMBL1133665, “Secondary amides of (R)-3,3,3-trifluoro-2-hydroxy-2-methylpropionic acid as inhibitors of pyruvate dehydrogenase kinase” (J Med Chem, 2000)
Active and inactive are the calls of the source. The calls are words filed in the database; no cut-off is given here.

What was measured:
[1] = target: Pyruvate dehydrogenase kinase (Rattus norvegicus, UniProt Q63065+A6IPZ9+Q64536+O54937); assay: Inhibitory activity tested against Pyruvate Dehydrogenase Kinase (PDHK) receptor from rats.; format: protein assay
Method in brief: (§1)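 Commercial PDH complex used as the kinase-containing preparation. PDHK inhibition read spectrophotometrically as NADH production at 340 nm, measured with and without ATP. IC50 ± standard error, from purified substances.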

Rattus norvegicus [2] = assay: In vivo %control of lactate in normal Sprague-Dawley rats after 2 hr at a dose of 30 umol/Kg; Not active; format: functional, organism-based
Method in brief: (§2)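 Male Sprague-Dawley rats, about 200 g, randomly assigned to groups (n = 6/group) and fasted 24 h. Single oral dose of compound in 0.5% carboxymethylcellulose/0.2% Tween-80 (1 mL/100 g), or vehicle alone. Blood taken 2 h post-dose into heparin/fluoride tubes; lactate measured on a biochemistry analyzer. Expressed as percent of vehicle control; groups compared by two-tailed unpaired t-test.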

[3] = target: Pyruvate dehydrogenase kinase (Rattus norvegicus) (UniProt Q63065+A6IPZ9+Q64536+O54937); assay: Inhibition of Pyruvate Dehydrogenase Kinase (PDHK) receptor from rats; Inactive; format: protein assay; method in brief: as §1
Rattus norvegicus [4] = assay: In vivo %control of lactate in normal Sprague-Dawley rats after 2 hr at a dose of 30 umol/Kg; format: functional; method in brief: as §2
Rattus norvegicus [5] = assay: In vivo %control of lactate in normal Sprague-Dawley rats after 2 hr at a dose of 300 umol/Kg; Not active; format: functional, organism-based; method in brief: as §2
Homo sapiens = species on record: Homo sapiens; assay: Effective concentration required to increase the oxidation of lactate in cellular assay using Human Skin Fibroblasts; format: functional
Method in brief: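 Human fibroblasts harvested with trypsin 2-4 days post-confluence and assayed in suspension ((3.5-5) × 10^5 cells per tube) with test compound or solvent control. Equilibrated at 37 °C, then started with DMEM-S containing 25 µM lactate and 0.2 µCi/mL d,l-[1-14C]lactate. Gassed with 95% O2/5% CO2 and shaken 25 min at 37 °C. Stopped with TCA; released 14CO2 trapped and counted by scintillation. EC50 ± standard error.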

Structure (SMILES): C[C@@H]1CN(C(=O)[C@@](C)(O)C(F)(F)F)CCN1S(=O)(=O)c1ccccc1
- IC50 [1]: 0.037 µM
- NA (Rattus norvegicus [2]): inactive

Structure (SMILES): C[C@@](O)(C(=O)N1CCN(Cc2ccccc2)CC1)C(F)(F)F
- IC50 [1]: 19.9 µM

Structure (SMILES): C[C@@](O)(C(=O)N1CCN(C(=O)c2ccc(C#N)cc2)CC1)C(F)(F)F
- IC50 [1]: 6.7 µM

Structure (SMILES): CC(C)(O)C(=O)N1CCC(Cc2ccccc2)CC1
- IC50 [1]: 150 µM

Structure (SMILES): C[C@@H]1CN(C(=O)[C@@](C)(O)C(F)(F)F)CCN1
- IA [3]: inactive

Structure (SMILES): CC(=O)C(=O)NC1C2CC3CC(C2)CC1C3 (configuration not stated)
- IA [3]: inactive

Structure (SMILES): CC(Oc1ccccc1)(C(=O)NC1CCCCC1)C(F)(F)F (configuration not stated)
- IA [3]: inactive

Structure (SMILES): C[C@@H]1CN(C(=O)[C@@](C)(O)C(F)(F)F)CCN1/C(=N/C#N)Oc1ccccc1
- IC50 [1]: 0.049 µM
- Control (Rattus norvegicus [4]): 65%

Structure (SMILES): C[C@@](O)(C(=O)N1CCN(/C(=N/C#N)Oc2ccccc2)CC1)C(F)(F)F
- IC50 [1]: 6 µM

Structure (SMILES): O=C(Nc1ccccc1Cl)C(Cl)Cl
- IC50 [1]: 47 µM

Structure (SMILES): CC(C)CC(Cl)C(=O)N1CCC(Cc2ccccc2)CC1 (configuration not stated)
- IA [3]: inactive

Structure (SMILES): O=C(NC1C2CC3CC(C2)CC1C3)C1(O)CC1 (configuration not stated)
- IC50 [1]: 15 µM

Structure (SMILES): C[C@@](O)(C(=O)N1CCCN(Cc2ccccc2)CC1)C(F)(F)F
- IC50 [1]: 47 µM

Structure (SMILES): CCCC1CCN(C(=O)[C@@](C)(O)C(F)(F)F)CC1
- IC50 [1]: 3.1 µM

Structure (SMILES): CC(O)(C(=O)N1CCC(Cc2ccccc2)CC1)C(F)(F)F (configuration not stated)
- IC50 [1]: 2.16 µM
- NA (Rattus norvegicus [5]): inactive
- EC50 (Homo sapiens): 29 µM

Structure (SMILES): C[C@@](O)(C(=O)NC1CCCCC1)C(F)(F)F
- IC50 [1]: 6.2 µM

Structure (SMILES): C[C@@](O)(C(=O)N1CCN(c2cc([N+](=O)[O-])ccn2)CC1)C(F)(F)F
- IC50 [1]: 2.84 µM

Structure (SMILES): CC(Cl)C(=O)N1CCC(Cc2ccccc2)CC1 (configuration not stated)
- IC50 [1]: 2.6 µM

Structure (SMILES): COC(=O)c1ccc(C(=O)N2C[C@H](C)N(C(=O)[C@@](C)(O)C(F)(F)F)C[C@H]2C)cc1
- IC50 [1]: 0.019 µM

Structure (SMILES): C[C@@H]1CN(C(=O)[C@@](C)(O)C(F)(F)F)CCN1C(=O)c1ccc(C(=O)c2ccccc2)cc1 (stereo in doubt; 11g)
- IC50 [1]: 0.034 µM
- EC50 (Homo sapiens): 0.473 µM
- Control (Rattus norvegicus [4]): 66%

Structure (SMILES): C[C@@H]1CN(C(=O)[C@@](C)(O)C(F)(F)F)CCN1S(=O)(=O)c1ccc(C(C)(C)C)cc1
- IC50 [1]: 0.036 µM

Structure (SMILES): C[C@@H]1CN(C(=O)[C@@](C)(O)C(F)(F)F)CCN1C(=O)c1cc(Cl)cc(Cl)c1
- IC50 [1]: 0.028 µM

Structure (SMILES): CCC(O)(C(=O)Nc1ccccc1Cl)C(F)(F)F (configuration not stated)
- IC50 [1]: 20 µM

Structure (SMILES): CNS(=O)(=O)Nc1ccccc1Cl
- IA [3]: inactive

Structure (SMILES): C[C@@H]1CN(C(=O)[C@@](C)(O)C(F)(F)F)CCN1C(=O)c1ccc(C(=O)c2ccccc2)cc1 (stereo in doubt; 11r)
- IC50 [1]: 15 µM

Structure (SMILES): CC1(C(F)(F)F)OC(=O)N(C2CCCCC2)C1=O (stereo in doubt; 9)
- IA [3]: inactive

Structure (SMILES): C/N=C(/S)N1CCC(Cc2ccccc2)CC1
- IC50 [1]: 560 µM

Structure (SMILES): C[C@@](O)(C(=O)N1CCN(C(=O)c2cccc3ccccc23)CC1)C(F)(F)F
- IC50 [1]: 5.02 µM

Structure (SMILES): C[C@@](O)(C(=O)N1CCN(C(=O)c2ccccc2)CC1)C(F)(F)F
- IC50 [1]: 31.7 µM

Structure (SMILES): C[C@@H]1CN(C(=O)[C@@](C)(O)C(F)(F)F)CCN1C(=O)C1CCCCC1
- IC50 [1]: 0.064 µM
- Control (Rattus norvegicus [4]): 77%

Structure (SMILES): CC(=O)N1CCCCC1
- IA [3]: inactive

Structure (SMILES): COC(=O)N1CCC(Cc2ccccc2)CC1
- IC50 [1]: 1000 µM

Structure (SMILES): O=C(N1CCC(Cc2ccccc2)CC1)C(Cl)(Cl)Cl
- IC50 [1]: 30 µM

Structure (SMILES): O=C(N1CCC(Cc2ccccc2)CC1)C1(O)CC1
- IC50 [1]: 260 µM

Structure (SMILES): O=C(Nc1ccc(Cl)cc1)N1CCC(Cc2ccccc2)CC1
- IA [3]: inactive

Structure (SMILES): CC(C)[C@H]1CN(C(=O)c2ccc(C#N)cc2)[C@H](C)CN1C(=O)[C@@](C)(O)C(F)(F)F
- IC50 [1]: 17 µM

Structure (SMILES): C[C@@H]1CN(C(=O)[C@@](C)(O)C(F)(F)F)[C@@H](C)CN1C(=O)C1CCCCC1
- IC50 [1]: 0.013 µM

Structure (SMILES): C[C@@H]1CN(S(=O)(=O)c2cccc3ccccc23)[C@@H](C)CN1C(=O)[C@@](C)(O)C(F)(F)F
- IC50 [1]: 49 µM

Structure (SMILES): C[C@](O)(C(=O)NC1C2CC3CC(C2)CC1C3)C(F)(F)F (some centres not stated)
- IC50 [1]: 11 µM

Structure (SMILES): C[C@@H]1CN(C(=O)[C@@](C)(O)C(F)(F)F)[C@@H](C)CN1/C(=N/C#N)Oc1ccccc1
- IC50 [1]: 0.0091 µM

Structure (SMILES): CC1(C(F)(F)F)OC(=O)N(C2CCCCC2)C1=O (stereo in doubt; 8)
- IA [3]: inactive

Structure (SMILES): C[C@@H]1CN(C(=O)[C@@](C)(O)C(F)(F)F)[C@@H](C)CN1C(=O)OCc1ccccc1
- IC50 [1]: 0.0143 µM

Structure (SMILES): C[C@@H]1CN(C(=O)[C@@](C)(O)C(F)(F)F)[C@@H](C)CN1S(=O)(=O)c1cccc2ccccc12
- IC50 [1]: 0.0045 µM
- NA (Rattus norvegicus [2]): inactive

Structure (SMILES): C[C@@H]1CN(C(=O)[C@@](C)(O)C(F)(F)F)CCN1c1cc([N+](=O)[O-])ccn1
- IC50 [1]: 0.112 µM
- NA (Rattus norvegicus [2]): inactive

Structure (SMILES): COC(C)(C(=O)NC1C2CC3CC(C2)CC1C3)C(F)(F)F (configuration not stated)
- IA [3]: inactive

Structure (SMILES): CCCC1CCN(C(=O)[C@](C)(O)C(F)(F)F)CC1
- IC50 [1]: 75 µM

Structure (SMILES): C[C@](O)(C(=O)Nc1ccccc1Cl)C(F)(F)F
- IC50 [1]: 9.8 µM

Structure (SMILES): CC(O)(C(=O)N1CCCCC1)C(F)(F)F (configuration not stated)
- IC50 [1]: 23.9 µM

Structure (SMILES): C[C@@](O)(C(=O)N1CCCN(C(=O)c2ccccc2)CC1)C(F)(F)F
- IC50 [1]: 5.62 µM

Structure (SMILES): C[C@@](O)(C(=O)Nc1ccccc1Cl)C(F)(F)F
- IC50 [1]: 0.3 µM
- NA (Rattus norvegicus [5]): inactive
- EC50 (Homo sapiens): 5.4 µM

Structure (SMILES): CN(C)C(=O)N1CCC(Cc2ccccc2)CC1
- IC50 [1]: 416 µM

Structure (SMILES): C[C@@H]1CN(Cc2ccccc2)[C@@H](C)CN1C(=O)[C@@](C)(O)C(F)(F)F
- IC50 [1]: > 300 µM
- IA [3]: inactive

Structure (SMILES): C[C@@](O)(C(=O)N1CCCN(c2cc(Cl)ccn2)CC1)C(F)(F)F
- IC50 [1]: 2.59 µM

Structure (SMILES): C[C@@H]1CN(C(=O)[C@@](C)(O)C(F)(F)F)[C@@H](C)CN1C(=O)c1cc(Cl)cc(Cl)c1
- IC50 [1]: 0.0033 µM

Structure (SMILES): CNS(=O)(=O)NC1C2CC3CC(C2)CC1C3 (configuration not stated)
- IA [3]: inactive

Structure (SMILES): C[C@@](O)(C(=O)N1CCN(S(=O)(=O)c2ccccc2)CC1)C(F)(F)F
- IC50 [1]: 5.56 µM

Structure (SMILES): CCC(C)(O)C(=O)Nc1ccccc1Cl (configuration not stated)
- IC50 [1]: 23 µM

Structure (SMILES): C/N=C(\S)N1CC=C(C(C)(C)C)CC1
- IC50 [1]: 180 µM

Structure (SMILES): CC(C)NC(=O)N1CCC(Cc2ccccc2)CC1
- IA [3]: inactive

Structure (SMILES): CNC(=O)N1CCCCC1
- IA [3]: inactive

Structure (SMILES): C[C@@](O)(C(=O)N1CCNCC1)C(F)(F)F
- IA [3]: inactive

Structure (SMILES): C[C@@](O)(C(=O)NC1C2CC3CC(C2)CC1C3)C(F)(F)F (some centres not stated)
- IC50 [1]: 0.3 µM
- NA (Rattus norvegicus [5]): inactive

Structure (SMILES): CCC(O)(C(=O)NC1C2CC3CC(C2)CC1C3)C(F)(F)F (configuration not stated)
- IC50 [1]: 14 µM

Structure (SMILES): C[C@@H]1CN(C(=O)[C@@](C)(O)C(F)(F)F)CCN1C(=O)OCc1ccccc1
- IC50 [1]: 0.021 µM

Structure (SMILES): CC1CCCCN1C(=O)[C@@](C)(O)C(F)(F)F (some centres not stated)
- IC50 [1]: 2 µM

Structure (SMILES): CCCC1CCN(C(=O)C(C)(OC)C(F)(F)F)CC1 (configuration not stated)
- IA [3]: inactive

Structure (SMILES): C[C@@H]1CN(C(=O)[C@@](C)(O)C(F)(F)F)CCN1C(=O)c1ccccc1
- IC50 [1]: 0.173 µM

Structure (SMILES): COC(C)(C(=O)Nc1ccccc1Cl)C(F)(F)F (configuration not stated)
- IA [3]: inactive

Structure (SMILES): O=C(C(Cl)Cl)N1CCC(Cc2ccccc2)CC1
- IC50 [1]: 0.179 µM
- NA (Rattus norvegicus [5]): inactive
- EC50 (Homo sapiens): 1.12 µM

Structure (SMILES): CNS(=O)(=O)N1CCC(Cc2ccccc2)CC1
- IA [3]: inactive

Structure (SMILES): CC(O)C(=O)N1CCC(Cc2ccccc2)CC1 (configuration not stated)
- IC50 [1]: 310 µM

Structure (SMILES): C[C@@H]1CN(C(=O)[C@@](C)(O)C(F)(F)F)CCN1Cc1ccccc1
- IC50 [1]: > 1 µM

Structure (SMILES): CC(C)(O)C(=O)Nc1ccccc1Cl
- IC50 [1]: 5 µM

Structure (SMILES): Cc1cc(C)c(S(=O)(=O)N2CCN(C(=O)[C@@](C)(O)C(F)(F)F)C[C@H]2C)c(C)c1
- IC50 [1]: 0.039 µM

Structure (SMILES): C[C@@H]1CN(C(=O)[C@@](C)(O)C(F)(F)F)[C@@H](C)CN1C(=O)c1ccc(C(=O)c2ccccc2)cc1
- IC50 [1]: 0.0198 µM

Structure (SMILES): O=C(NC1C2CC3CC(C2)CC1C3)C(O)(C(F)(F)F)C(F)(F)F (configuration not stated)
- IC50 [1]: 17 µM

Structure (SMILES): CC(C)(O)C(=O)NC1C2CC3CC(C2)CC1C3 (configuration not stated)
- IC50 [1]: 10 µM
